Test [1] has as its target T1, 14‐3‐3ζ WT (Homo sapiens, UniProt P63104).
T1 sequence (P63104 1-245): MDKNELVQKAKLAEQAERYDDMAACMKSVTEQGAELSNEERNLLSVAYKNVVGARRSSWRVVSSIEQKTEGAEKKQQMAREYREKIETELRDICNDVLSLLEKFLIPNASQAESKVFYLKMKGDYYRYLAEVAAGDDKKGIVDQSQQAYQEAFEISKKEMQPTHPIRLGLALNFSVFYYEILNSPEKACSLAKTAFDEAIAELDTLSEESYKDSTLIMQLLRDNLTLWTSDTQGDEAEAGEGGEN
Type of test: binding. The conditions noted are these: FP, 25°C, 30 min; for effect on binding of mode 1 or mode 2 peptides to 14‐3‐3ζ: 1 mM ATP or ATPγS, peptide 62.5 nM, protein 8 to 0.0625 μM. The procedure, abridged:
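Untagged recombinant 14‐3‐3ζ WT apoprotein (His‐tagged, expressed in E. coli BL21 DE3, Ni‐NTA then size exclusion, TEV‐cleaved) in 50 mM Na‐HEPES pH 8.0, 150 mM NaCl, 10% glycerol. N‐terminal FAM peptides fixed at 62.5 nM, protein titrated 8 to 0.0625 μM, ±1 mM ATP or ATPγS in binding buffer. 30 min at 25°C in the dark, then anisotropy read; K_D fitted.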

The target of test [2] is T1, 14‐3‐3ζ WT. Type of test: binding. As to conditions: MST. An outline of the steps: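 Labelled peptide binding by thermophoresis with recombinant, TEV‐cleaved 14‐3‐3ζ WT. Protein from 32 μM serially diluted 2‐fold with 10 μM FAM‐peptide in FP buffer (50 mM Na‐HEPES pH 8.0, 150 mM NaCl, 10% glycerol), at varied ATP concentrations. Fluorescence counts and power set per manufacturer. Standard glass capillaries; fit in instrument software.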

The target of test [3] is T2, 14‐3‐3ζ Y82A (Homo sapiens, UniProt P63104, Y82A).
T2 sequence (P63104 1-245 Y82A): T1 sequence (P63104 1-245) with Y82A
Description: ExoS peptide binding to 14‐3‐3ζ Y82A by microscale thermophoresis, effect of ATP. As to conditions: MST; different concentrations of ATP. The procedure, abridged:
(§1)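 Purified untagged mutant 14‑3‑3ζ, starting at 32 μM, serially diluted 2‑fold in 10 μM FAM‑labeled peptide, in the FP binding buffer (50 mM Na‑HEPES pH 8.0, 150 mM NaCl, 10% glycerol), with ATP at several concentrations. Fluorescent counts and power set beforehand. Samples read in standard glass capillaries on a Monolith NT.115.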

Test [4] deals with T3, 14‐3‐3ζ R55A (Homo sapiens, UniProt P63104, R55A).
T3 sequence (P63104 1-245 R55A): T1 sequence (P63104 1-245) with R55A
Description: ExoS peptide binding to 14‐3‐3ζ R55A by microscale thermophoresis, effect of ATP. The conditions noted are these: MST; different concentrations of ATP. An outline of the steps: as §1
(In general: In MST a laser heats a spot of the sample, and binding alters the fluorescence response.)

Another test concerns 14‐3‐3ζ E180A. It counts as binding, human. As to conditions: FP; 1 mM ATP; 5FAM‐labeled ExoS peptide 62.5 nM, 25°C, 30 min. An outline of the steps:
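Recombinant human 14‑3‑3ζ mutant, His‑tagged, expressed in E. coli BL21 DE3, purified by Ni‑NTA and size exclusion, tag removed with TEV, buffer‑exchanged into 50 mM Na‑HEPES pH 8.0, 150 mM NaCl, 10% glycerol. N‑terminal FAM‑peptide held at 62.5 nM, protein titrated 8 to 0.0625 μM, 1 mM ATP in binding buffer. 25°C, dark, 30 min; anisotropy change read; K_D fitted.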

Test [5] has as its target T1, 14‐3‐3ζ WT. Description: LiP‐MS. As to conditions: 500 μM ATPγS. It counts as binding.
For test [6], the target named is T1, 14‐3‐3ζ WT. Description: Peptide binding to 14‐3‐3ζ WT by surface plasmon resonance, effect of ATPγS. As to conditions: SPR, HBS‐P pH 7.4. The procedure, abridged:
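Amine coupling of recombinant 14‐3‐3ζ WT onto a CM5 chip to 4000 RU. Analyte 10 μM peptide with 10 μM to 1 mM ATPγS in HBS‐P (10 mM Na‐HEPES pH 7.4, 150 mM NaCl, 0.005% v/v Tween‐20). RU change during association and dissociation recorded. Sensorgrams fitted to a 1:1 binding model; relative response compared across ATPγS concentrations.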
In general terms: In SPR one partner is held on a chip, and binding of the other changes the refractive index at the surface.

For test [7], the target named is T2, 14‐3‐3ζ Y82A. Put plainly: ExoS peptide binding to Y82A by surface plasmon resonance, effect of ATPγS. As to conditions: SPR; 10 μM to 1 mM ATPγS with 10 μM peptide; HBS‐P pH 7.4; qualitative. The procedure, abridged: (§2)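 Mutant 14‑3‑3ζ amine‑coupled to a CM5 chip at 4000 RU. ATPγS from 10 μM to 1 mM, together with 10 μM peptide, injected in HBS‑P (10 mM Na‑HEPES pH 7.4, 150 mM NaCl, 0.005% Tween‑20). RU changes on association and dissociation tracked; sensorgrams fitted to a 1:1 binding model.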

Test [8] has as its target T3, 14‐3‐3ζ R55A. Put plainly: ExoS peptide binding to R55A by surface plasmon resonance, effect of ATPγS. As to conditions: SPR; 10 μM to 1 mM ATPγS with 10 μM peptide; HBS‐P pH 7.4; qualitative. The procedure, abridged: as §2
Another test relates to 14‐3‐3τ. As to conditions: cited from earlier work.
Another test addresses T4, 14-3-3ζ R55A (human, UniProt P63104 1-245, R55A).
T4 sequence (looked up): T1 sequence (P63104 1-245) with R55A
Put plainly: MST.

The next test addresses T5, 14-3-3ζ Y82A (human, UniProt P63104 1-245, Y82A).
T5 sequence (looked up): T1 sequence (P63104 1-245) with Y82A
Description: MST.

Another test concerns the target T6, 14-3-3ζ WT (human, UniProt P63104 1-245).
T6 sequence (looked up): T1 sequence (P63104 1-245)
Put plainly: fluorescence polarisation. A general note: In fluorescence polarisation assays a small probe gives low polarisation when free and higher when bound to something large.

Another test deals with T7, 14-3-3ζ E180A (human, UniProt P63104 1-245, E180A).
T7 sequence (looked up): T1 sequence (P63104 1-245) with E180A
Put plainly: fluorescence polarisation.

Substitutions are numbered along the chain they refer to. Entries after “also recorded” stand apart in the source; their conditions may differ. Where no end group is shown, it is not given here. The star is where a group is joined. 5FAM = O=C1OC2(c3ccc(O)cc3Oc3cc(O)ccc32)c2ccc(C(=O)*)cc21

`Nc1ncnc2c1ncn2[C@@H]1O[C@H](COP(=O)(O)OP(=O)(O)OP(=O)(O)O)[C@@H](O)[C@H]1O` [ATP]: on 14‐3‐3ζ WT [1], the “effect on binding of mode 1 or mode 2 peptides to 14‐3‐3ζ” value is reported as “no effect”. For the same molecule, the “effect on binding of ExoS peptide to 14‐3‐3ζ WT” value at 14‐3‐3ζ WT [1] (1 mM ATP, 5FAM‐labeled ExoS peptide 62.5 nM) is given as “marginally but reproducibly decreased”. The “type of inhibition of ExoS peptide binding” value on 14‐3‐3ζ WT [2] (14‐3‐3ζ WT, ATP at the dimer interface) is reported as “as a non‐competitive inhibitor by binding to the dimer interface”. Also, at 14‐3‐3ζ WT [2] (FAM‐labeled peptide), the “effect on binding of phosphopeptide to ζWT” value is reported as “did not show any effect”. The “effect on binding of ExoS peptide to ζWT” value at 14‐3‐3ζ WT [2] (different concentrations of ATP) is “the binding of nonphosphorylated ExoS peptide decreased in the presence of ATP; also recorded: concentration‐dependent inhibition”. The “effect on binding of ExoS peptide to Y82A” value at 14‐3‐3ζ Y82A [3] is “did not affect the binding”. Further, at 14‐3‐3ζ R55A [4], the “effect on binding of ExoS peptide to R55A” value is given as “did not affect the binding”. The “effect on binding of ExoS peptide to E180A mutant” value in the test on 14‐3‐3ζ E180A is reported as “marginally but reproducibly decreased”. The “ATP binding site suggested by LiP‐MS” value on 14‐3‐3ζ WT [5] was “there is a second ATP binding site at the dimer interface”.

`Nc1ncnc2c1ncn2[C@@H]1O[C@H](CO[P@](=O)(O)O[P@](=O)(O)O[P@@](=O)(O)S)[C@@H](O)[C@H]1O` [ATPγS]: the “effect on binding of mode 1 or mode 2 peptides to 14‐3‐3ζ” value on 14‐3‐3ζ WT [1] is listed as “no effect”. In addition, the “effect on binding of nonphosphopeptide ExoS to ζWT” value at 14‐3‐3ζ WT [6] (10 μM to 1 mM ATPγS with 10 μM peptide, qualitative) is recorded as “definitive decrease; also recorded: concentration‐dependent inhibition”. On 14‐3‐3ζ WT [6] (1 mM ATPγS), the “effect on binding of mode 2 phosphopeptide to 14‐3‐3ζ WT” value was “did not show any effect”. Moreover, the “effect on binding of nonphosphopeptide ExoS to Y82A” value on 14‐3‐3ζ Y82A [7] is listed as “definitive decrease”. Further, the “effect on binding of nonphosphopeptide ExoS to R55A” value at 14‐3‐3ζ R55A [8] is reported as “definitive decrease”. Moreover, on 14‐3‐3ζ WT [5], the “ATP binding site suggested by LiP‐MS” value is on record as 81–91 residues which are part of the dimer interface, were exclusively protected by ATPγS. The “protection against Proteinase K cleavage (SDS PAGE)” value at 14‐3‐3ζ WT [5] (25°C, 30 min, Proteinase K 1:100, 1 min at 25°C) is recorded as “protects the protein against proteolytic cleavage”. The “Log2 fold change of conformotypic peptide, ATPγS bound versus unbound” value on 14‐3‐3ζ WT [5] (peptide YDDMAAC (19–25), C_SEMI, adjusted p 2.49E‐02) is on record as −1.0; on 14‐3‐3ζ WT [5] (peptide YDDMAACMK (19–27), FULL_TRP, adjusted p 6.47E‐03), 1.8.

B1: 14‐3‐3τ: 14‐3‐3 tau paralog (protein, UniProt P27348 1-245, looked up)
14-3-3 protein theta: MEKTELIQKAKLAEQAERYDDMATCMKAVTEQGAELSNEERNLLSVAYKNVVGGRRSAWRVISSIEQKTDTSDKKLQLIKDYREKVESELRSICTTVLELLDKYLIANATNPESKVFYLKMKGDYFRYLAEVACGDDRKQTIDNSQGAYQEAFDISKKEMQPTHPIRLGLALNFSVFYYEILNNPELACTLAKTAFDEAIAELDTLNEDSYKDSTLIMQLLRDNLTLWTSDSAGEECDAAEGAEN
Turning to B1, the ATP/ADP exchange activity entry in the test with 14‐3‐3τ was “has an ATP/ADP exchange activity”.

Take 5FAM-QGLLDALDLAS [FAM-labeled nonphosphorylated ExoS peptide (5FAM-QGLLDALDLAS)]: the binding result with 14-3-3ζ R55A, with 14-3-3ζ Y82A, with 14-3-3ζ WT and with 14-3-3ζ E180A was “binds” each time.

Values taken from publication PMC12429009 (The FASEB Journal, 2025).
